Experimental data: ChEMBL document CHEMBL1135657, “Novel dual inhibitors of AChE and MAO derived from hydroxy aminoindan and phenethylamine as potential treatment for Alzheimer's disease” (J Med Chem, 2002)

What was measured:
[1] = target: T1, Amine oxidase [flavin-containing] B (Rattus norvegicus, UniProt P19643); assay: biochemical; format: tissue-based, Brain
T1 sequence (P19643 whole entry): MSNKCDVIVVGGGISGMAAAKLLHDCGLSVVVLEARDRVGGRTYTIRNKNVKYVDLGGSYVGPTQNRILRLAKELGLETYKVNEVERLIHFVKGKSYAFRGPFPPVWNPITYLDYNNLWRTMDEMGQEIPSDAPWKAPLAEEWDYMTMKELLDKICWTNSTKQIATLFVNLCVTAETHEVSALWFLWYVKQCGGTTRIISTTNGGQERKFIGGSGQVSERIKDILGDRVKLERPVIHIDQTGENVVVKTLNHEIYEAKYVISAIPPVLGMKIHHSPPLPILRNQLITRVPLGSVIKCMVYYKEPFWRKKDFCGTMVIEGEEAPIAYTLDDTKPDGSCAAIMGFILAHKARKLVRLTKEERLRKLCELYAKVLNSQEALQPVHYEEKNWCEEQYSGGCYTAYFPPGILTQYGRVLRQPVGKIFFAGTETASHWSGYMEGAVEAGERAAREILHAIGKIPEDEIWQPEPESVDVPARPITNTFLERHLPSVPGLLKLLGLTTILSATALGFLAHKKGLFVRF

[2] = target: T2, Amine oxidase [flavin-containing] A (Rattus norvegicus, UniProt P21396); assay: In vitro inhibitory concentration against Monoamine oxidase A of rat brain homogenates; value ranges from 0.5-3.7; format: tissue-based
T2 sequence (P21396 whole entry): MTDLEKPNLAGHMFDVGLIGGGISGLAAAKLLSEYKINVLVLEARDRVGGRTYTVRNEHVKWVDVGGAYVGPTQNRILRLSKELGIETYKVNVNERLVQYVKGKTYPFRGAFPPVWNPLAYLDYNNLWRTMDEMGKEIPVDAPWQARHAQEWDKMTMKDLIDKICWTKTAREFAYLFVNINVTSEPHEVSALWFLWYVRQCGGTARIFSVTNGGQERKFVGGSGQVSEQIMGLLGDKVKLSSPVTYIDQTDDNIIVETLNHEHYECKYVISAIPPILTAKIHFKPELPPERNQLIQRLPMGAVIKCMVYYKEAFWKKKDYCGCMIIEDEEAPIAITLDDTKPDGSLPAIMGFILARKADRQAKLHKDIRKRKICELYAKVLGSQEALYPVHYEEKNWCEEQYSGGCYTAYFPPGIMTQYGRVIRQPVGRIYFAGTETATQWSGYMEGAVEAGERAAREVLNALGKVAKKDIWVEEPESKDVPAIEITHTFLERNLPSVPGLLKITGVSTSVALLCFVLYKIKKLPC

Butyrylcholinesterase [3] = target: T3, Butyrylcholinesterase (Equus caballus, UniProt Q9N1N9); assay: In vitro inhibitory concentration against Butyrylcholinesterase of horse serum; value ranges from 1.89-4.67
T3 sequence (Q9N1N9 whole entry): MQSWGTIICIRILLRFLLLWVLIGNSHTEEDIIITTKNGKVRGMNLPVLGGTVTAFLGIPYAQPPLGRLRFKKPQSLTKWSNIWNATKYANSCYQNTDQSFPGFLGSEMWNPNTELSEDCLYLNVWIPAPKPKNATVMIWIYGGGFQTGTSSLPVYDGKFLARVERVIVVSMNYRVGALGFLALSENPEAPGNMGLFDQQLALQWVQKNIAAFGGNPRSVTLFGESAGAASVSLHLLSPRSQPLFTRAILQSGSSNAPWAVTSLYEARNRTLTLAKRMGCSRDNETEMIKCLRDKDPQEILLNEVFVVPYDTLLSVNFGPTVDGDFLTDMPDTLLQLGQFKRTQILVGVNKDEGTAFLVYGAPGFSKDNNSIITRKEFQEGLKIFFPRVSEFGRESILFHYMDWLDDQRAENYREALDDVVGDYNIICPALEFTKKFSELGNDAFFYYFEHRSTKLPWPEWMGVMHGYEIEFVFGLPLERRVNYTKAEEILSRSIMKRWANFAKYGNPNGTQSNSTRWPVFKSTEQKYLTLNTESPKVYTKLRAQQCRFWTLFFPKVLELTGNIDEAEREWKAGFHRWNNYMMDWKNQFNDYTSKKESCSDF
Method in brief: (§1)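 Ellman assay followed, with 200 µM butyrylthiocholine as substrate. Runs were in triplicate with four-point dose-response curves. IC50 and fiducial limits came from log concentration versus % inhibition.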

[4] = target: T2, Amine oxidase [flavin-containing] A; assay: In vitro inhibitory concentration against Monoamine oxidase A of rat brain homogenates; value ranges from 13-17; format: tissue-based
[5] = target: T1, Amine oxidase [flavin-containing] B; assay: In vitro inhibitory concentration against Monoamine oxidase B of rat brain homogenates; value ranges from 0.2-0.8; format: tissue-based
Acetylcholinesterase [6] = target: T4, Acetylcholinesterase (Homo sapiens, UniProt P22303); assay: In vitro inhibitory concentration against purified Acetylcholinesterase of human erythrocytes; value ranges from 5.4-38.2
T4 sequence (P22303 whole entry): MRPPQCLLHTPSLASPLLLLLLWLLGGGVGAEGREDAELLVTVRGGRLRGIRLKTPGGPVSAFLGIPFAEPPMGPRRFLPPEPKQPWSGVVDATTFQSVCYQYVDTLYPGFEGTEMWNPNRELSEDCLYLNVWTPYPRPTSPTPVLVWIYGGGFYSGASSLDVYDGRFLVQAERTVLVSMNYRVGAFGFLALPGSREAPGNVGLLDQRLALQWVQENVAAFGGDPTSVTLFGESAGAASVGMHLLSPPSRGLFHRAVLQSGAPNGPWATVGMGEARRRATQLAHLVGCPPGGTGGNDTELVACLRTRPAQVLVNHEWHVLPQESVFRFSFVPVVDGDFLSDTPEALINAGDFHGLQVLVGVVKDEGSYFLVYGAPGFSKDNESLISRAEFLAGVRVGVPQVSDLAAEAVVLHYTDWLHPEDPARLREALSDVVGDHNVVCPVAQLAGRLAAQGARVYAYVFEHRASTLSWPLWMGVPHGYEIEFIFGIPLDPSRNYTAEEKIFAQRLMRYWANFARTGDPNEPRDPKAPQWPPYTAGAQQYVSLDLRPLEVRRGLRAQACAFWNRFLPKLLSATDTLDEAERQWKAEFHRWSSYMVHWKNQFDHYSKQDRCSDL

Acetylcholinesterase [7] = target: T4, Acetylcholinesterase; assay: In vitro inhibitory concentration against purified Acetylcholinesterase of human erythrocytes; value ranges from 2.2-10.1
[8] = target: T1, Amine oxidase [flavin-containing] B; assay: In vitro inhibitory concentration against Monoamine oxidase B of rat brain homogenates; format: tissue-based
[9] = target: T2, Amine oxidase [flavin-containing] A; assay: In vitro inhibitory concentration against Monoamine oxidase A of rat brain homogenates; value ranges from 1.8-2.4; format: tissue-based
Butyrylcholinesterase [10] = target: T3, Butyrylcholinesterase; assay: In vitro inhibitory concentration against Butyrylcholinesterase of horse serum; value ranges from 0.71-0.86
Method in brief: as §1

[11] = target: T2, Amine oxidase [flavin-containing] A; assay: In vitro inhibitory concentration against Monoamine oxidase A of rat brain homogenates; value ranges from 0.005-0.012; format: tissue-based
[12] = target: T2, Amine oxidase [flavin-containing] A; assay: In vitro inhibitory concentration against Monoamine oxidase A of rat brain homogenates; value ranges from 60-150; format: tissue-based
Acetylcholinesterase [13] = target: T4, Acetylcholinesterase; assay: In vitro inhibitory concentration against purified Acetylcholinesterase of human erythrocytes; value ranges from 0.18-0.44
[14] = target: T1, Amine oxidase [flavin-containing] B; assay: In vitro inhibitory concentration against Monoamine oxidase B of rat brain homogenates; value ranges from 0.18-0.30; format: tissue-based
Method in brief: (§2)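 Rat brain homogenate (in 0.3 M sucrose) as enzyme source; compounds diluted 10⁻²M to 10⁻⁹M in 0.05 M phosphate buffer with 0.15 μM clorgyline; preincubated 60 min at 37 °C, then 10 μM ¹⁴C-phenylethylamine added for 20 min more; stopped with citric acid; metabolites extracted into toluene/ethyl acetate, scintillation counted; activity as % of control, tranylcypromine blank.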

[15] = target: T2, Amine oxidase [flavin-containing] A; assay: In vitro inhibitory concentration against Monoamine oxidase A of rat brain homogenates; value ranges from 14-24; format: tissue-based
Acetylcholinesterase [16] = target: T4, Acetylcholinesterase; assay: In vitro inhibitory concentration against purified Acetylcholinesterase of human erythrocytes; value ranges from 2.2-6.9
[17] = target: T2, Amine oxidase [flavin-containing] A; assay: In vitro inhibitory concentration against Monoamine oxidase A of rat brain homogenates; value ranges from 0.014-0.016; format: tissue-based
[18] = target: T1, Amine oxidase [flavin-containing] B; assay: In vitro inhibitory concentration against Monoamine oxidase B of rat brain homogenates; value ranges from […]; format: tissue-based
Method in brief: as §2

[19] = target: T1, Amine oxidase [flavin-containing] B; assay: In vitro inhibitory concentration against Monoamine oxidase B of rat brain homogenates; value ranges from 0.7-1.3; format: tissue-based
[20] = target: T2, Amine oxidase [flavin-containing] A; assay: In vitro inhibitory concentration against Monoamine oxidase A of rat brain homogenates; value ranges from 0.5-1.6; format: tissue-based
[21] = target: T2, Amine oxidase [flavin-containing] A; assay: In vitro inhibitory concentration against Monoamine oxidase A of rat brain homogenates; value ranges from 110-520; format: tissue-based
Acetylcholinesterase [22] = target: T4, Acetylcholinesterase; assay: In vitro inhibitory concentration against purified Acetylcholinesterase of human erythrocytes; value ranges from 0.12-0.32
Acetylcholinesterase [23] = target: T4, Acetylcholinesterase; assay: In vitro inhibitory concentration against purified Acetylcholinesterase of human erythrocytes; value ranges from 3.87-11.9
Butyrylcholinesterase [24] = target: T3, Butyrylcholinesterase; assay: In vitro inhibitory concentration against Butyrylcholinesterase of horse serum; value ranges from […]
Method in brief: as §1

[25] = target: T2, Amine oxidase [flavin-containing] A; assay: In vitro inhibitory concentration against Monoamine oxidase A of rat brain homogenates; format: tissue-based
Butyrylcholinesterase [26] = target: T3, Butyrylcholinesterase; assay: In vitro inhibitory concentration against Butyrylcholinesterase of horse serum; value ranges from 1.63-2.45
Method in brief: as §1

[27] = target: T2, Amine oxidase [flavin-containing] A; assay: In vitro inhibitory concentration against Monoamine oxidase A of rat brain homogenates; value ranges from 4.3-7.3; format: tissue-based
Acetylcholinesterase [28] = target: T4, Acetylcholinesterase; assay: In vitro inhibitory concentration against purified Acetylcholinesterase of human erythrocytes; value ranges from […]-[…]
Acetylcholinesterase [29] = target: T4, Acetylcholinesterase; assay: In vitro inhibitory concentration against purified Acetylcholinesterase of human erythrocytes; value ranges from 5.24-30.8
Butyrylcholinesterase [30] = target: T3, Butyrylcholinesterase; assay: In vitro inhibitory concentration against Butyrylcholinesterase of horse serum; value ranges from 6.8-31.2
Method in brief: as §1

Butyrylcholinesterase [31] = target: T3, Butyrylcholinesterase; assay: In vitro inhibitory concentration against Butyrylcholinesterase of horse serum; value ranges from 1.6-3.6
[32] = target: T2, Amine oxidase [flavin-containing] A; assay: biochemical
Acetylcholinesterase [33] = target: T4, Acetylcholinesterase; assay: In vitro inhibitory concentration against purified Acetylcholinesterase of human erythrocytes; value ranges from 13.6-128

For `C#CCN(C)CCc1cccc(O)c1`, the IC50 [1] was 6.4 µM and the IC50 [2] was 1.3 µM.
`C#CCNC(C)Cc1cccc(OC(=O)N(C)CCCC)c1` (stereo not drawn) was tested, and the IC50 (Butyrylcholinesterase [3]) was 2.75 µM, the IC50 [4] was 15 µM and the IC50 [5] was 0.4 µM. For the same molecule, the IC50 (Acetylcholinesterase [6]) was 12.2 µM.
In the case of `C#CCNC1CCc2ccc(OC(=O)N(C)C)cc2C1` (stereo not drawn), the IC50 (Acetylcholinesterase [7]) is reported as 4.1 µM, the IC50 [8] is reported as 1000 µM and the IC50 [9] is reported as 2 µM. For the same molecule, the IC50 (Butyrylcholinesterase [10]) was 0.77 µM.
With `C#CCN(C)C1CCc2c(O)cccc21` (stereo not drawn) the IC50 [11] was 0.008 µM.
In the case of `CN(C)C(=O)Oc1cccc(CCN)c1`, the IC50 [8] is reported as greater than 1000 µM, the IC50 [12] is reported as 95 µM and the IC50 (Acetylcholinesterase [13]) is reported as 0.23 µM.
Work on `C#CCNC(C)Cc1cccc(OC(=O)N(C)C2CCCCC2)c1` (stereo not drawn) yielded an IC50 [14] of 0.23 µM, an IC50 [15] of 18 µM and an IC50 (Acetylcholinesterase [16]) of 3.6 µM.
With `C#CCN(C)C1CCc2ccc(O)cc21` (stereo not drawn) the IC50 [17] was 0.015 µM and the IC50 [18] was 0.03 µM.
In the case of `C#CCNC1CCc2c(O)cccc21` (stereo not drawn), the IC50 [19] is reported as 0.9 µM and the IC50 [20] is reported as 0.9 µM.
Molecule `CCCN(C)C(=O)Oc1cccc(CCN)c1` has an IC50 [21] of 240 µM and an IC50 [8] greater than 1000 µM.
`CN(C)CCc1cccc(OC(=O)N(C)C)c1` gave an IC50 [8] greater than 1000 µM and an IC50 (Acetylcholinesterase [22]) of 0.16 µM.
`CCN(C)C(=O)Oc1ccc2c(c1)C(N)CCC2` (stereo not drawn) showed an IC50 (Acetylcholinesterase [23]) of 6.22 µM, an IC50 (Butyrylcholinesterase [24]) of 5.41 µM and an IC50 [25] of 1000 µM.
In the case of `CCN(C)C(=O)Oc1ccc2c(c1)[C@H](N)CC2`, the IC50 (Butyrylcholinesterase [26]) is reported as 1.96 µM, the IC50 [8] is reported as greater than 1000 µM and the IC50 [27] is reported as 5.6 µM. For the same molecule, the IC50 (Acetylcholinesterase [28]) was 6.14 µM.
`C#CCN[C@@H]1CCc2ccc(OC(=O)N(C)CCC)cc21` was tested, and the IC50 (Acetylcholinesterase [29]) was 10.8 µM and the IC50 (Butyrylcholinesterase [30]) was 14.9 µM.
`C#CCN[C@H]1CCc2ccc(OC(=O)N(C)CC)cc21` was tested, and the IC50 (Butyrylcholinesterase [31]) was 2.2 µM, the IC50 [8] was greater than 1000 µM and the IC50 [32] was 550 µM. The IC50 (Acetylcholinesterase [33]) was 34.9 µM.
